Assay outcomes: PubChem BioAssay, several laboratories
Shown are actives, neighbours in structure and some others; about 2.5% of the full set was active somewhere.
HCV NS3 hel inh: inhibitors of Hepatitis C virus NS3 helicase. AID 1800. inhibition, % at 10.9 µM. hit rate 0.56% among 290,000. NS3 helicase DNA unwinding, Cy5 molecular beacon fluorescence;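 active = inhibition above the mean of all tested compounds plus 3 SD, set per campaign, cut at about 35% in these data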
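Assay system: hepatitis C virus NS3 helicase domain fragment enzyme. Also added: annealed dual-labelled DNA beacon duplex, ATP-started. Timing: 1 h reaction at 25 °C, ATP-initiated. Technique: Cy5 fluorescence at 0 and 60 min, beacon hairpin quenching. Evaluation: % inhibition of unwinding. Replication: one well per compound.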
UHRF1 MBD2 ctr: human UHRF1 methylated DNA binding inhibitors; Q96T88; UHRF1 binding to methylated oligo, TR-FRET; inhibition, % at 4.4 µM; hit rate 0.75% among 370,000; in the data active = inhibition above about 21%;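 note: UHRF1 SRA domain binding a hemimethylated CpG hairpin DNA probe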
DSG3 Ab inh: inhibitors of pemphigus antibody binding to human desmoglein-3; P32926; DSG3-coupled beads, scFv-anti-DSG3-GFP binding, flow cytometry; active compounds read low; binding (percent of control), % at 10 µM; hit rate 0.48% among 310,000; AID 588358;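 active = binding more than 3 SD below its plate's average and above zero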;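 note: hits lower antibody fragment binding to DSG3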
Target sequence (P32926 whole entry, looked up, the tested form may be a part): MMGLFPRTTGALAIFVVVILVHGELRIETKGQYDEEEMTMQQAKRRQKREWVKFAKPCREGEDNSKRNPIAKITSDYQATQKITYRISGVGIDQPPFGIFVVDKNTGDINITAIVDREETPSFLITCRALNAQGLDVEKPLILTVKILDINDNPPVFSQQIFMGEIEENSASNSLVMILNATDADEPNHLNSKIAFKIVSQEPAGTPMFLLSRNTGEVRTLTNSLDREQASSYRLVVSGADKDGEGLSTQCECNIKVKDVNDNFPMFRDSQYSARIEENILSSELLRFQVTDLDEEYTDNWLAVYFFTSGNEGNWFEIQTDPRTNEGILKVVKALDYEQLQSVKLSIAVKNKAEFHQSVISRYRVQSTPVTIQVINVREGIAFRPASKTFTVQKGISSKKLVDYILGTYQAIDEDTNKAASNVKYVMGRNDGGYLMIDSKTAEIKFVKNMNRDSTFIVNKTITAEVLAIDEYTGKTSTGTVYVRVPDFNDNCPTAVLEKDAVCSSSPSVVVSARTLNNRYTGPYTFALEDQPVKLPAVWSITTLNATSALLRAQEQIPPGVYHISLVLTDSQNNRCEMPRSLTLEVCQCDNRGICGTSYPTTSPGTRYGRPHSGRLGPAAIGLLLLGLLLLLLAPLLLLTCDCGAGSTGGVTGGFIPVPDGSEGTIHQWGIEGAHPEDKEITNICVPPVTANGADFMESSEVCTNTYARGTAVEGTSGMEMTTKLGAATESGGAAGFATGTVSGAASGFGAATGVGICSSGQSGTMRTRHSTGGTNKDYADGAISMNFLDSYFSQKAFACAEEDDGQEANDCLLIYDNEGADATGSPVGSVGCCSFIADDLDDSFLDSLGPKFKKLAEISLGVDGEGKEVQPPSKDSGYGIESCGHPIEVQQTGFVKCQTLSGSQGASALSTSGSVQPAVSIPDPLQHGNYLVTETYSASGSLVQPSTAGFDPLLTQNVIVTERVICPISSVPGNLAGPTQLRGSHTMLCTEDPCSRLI
MBD2 DNA inh: inhibitors of human MBD2 binding to methylated oligonucleotide | TR-FRET | inhibition, % at 4.4 µM | AID 686964 | hit rate 0.31% among 370,000; in the data active = inhibition above about 13%
SUMO1 PPI mod: SUMO1-SIM interaction modulation; P63165; SUMO1 binding to a labelled peptide, TR-FRET, 1 h; inhibition, % at 20 µM; hit rate 0.33% among 360,000; AID 602429; in the data active = inhibition above about 37%
DNMT1 inh: blocks human DNA methyltransferase DNMT1 | AID 588458 | inhibition (reported as % activation of signal), % at 10 µM | P26358 | DNMT1 molecular beacon, Hinp1I cleavage, fluorescence | hit rate 0.83% among 360,000; in the data active = inhibition above about 50%
Beacon interf DR: shows spectral interference in the DNMT1 beacon assay | shares compounds with DNMT1 inh | molecular beacon fluorescence, spectral interference counter-screen | IC50, µM | 200 tested, under 10 active | AID 602382; call rule not given here
DNMT1 confirm: confirmation of human DNMT1 inhibitors; hit rate 8% among 2,300; inhibition, % at 10 µM; shares compounds with DNMT1 inh; DNMT1 molecular beacon HinP1I cleavage, fluorescence;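 active = average inhibition of at least 30% in the single-concentration confirmation test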
Beacon interf: counter-screen for DNMT1 inhibitors: spectral interference; shares compounds with DNMT1 inh; DNMT1 molecular beacon spectral interference counterscreen, fluorescence 485/520; activation (fluorescence interference), % at 10 µM; hit rate 1% among 2,300; AID 602387;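 active = activation of at least 30% at 10 µM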;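 note: DNMT1 catalytic domain with a HinP1I cleavage step and a FAM/dabcyl DNA beacon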
Numbers stand for hits; – = inactive; · = no result given.

SMILES	HCV NS3 hel inh	UHRF1 MBD2 ctr	DSG3 Ab inh	MBD2 DNA inh	SUMO1 PPI mod	DNMT1 inh	DNMT1 confirm	Beacon interf	others
CC(=O)c1c(OC(=O)c2ccco2)c2ccccc2n1C	–	–	–	–	–	–	·	·
Cc1cc(C)nc(/N=C(\N)N2CCc3ccccc32)n1	–	–	·	–	–	–	·	·
Cc1nc(SCc2cccc(Oc3ccccc3)c2)n[nH]1	–	–	–	–	–	–	·	·
COc1ccc(Br)cc1CN(C)C(=O)Cc1ccc(S(=O)(=O)N2CCOCC2)s1	·	–	–	–	–	–	·	·
CCN(CC)C(=O)C1=C(C)N(Cc2ccc(F)cc2)C(=O)C(CC(=O)NCCN2CCOCC2)C1 (stereo not drawn)	·	–	·	–	–	–	·	·
C/C=C(\C)C(=O)Nc1cccc(C2=NOC3(C2)C[C@@H](C(N)=O)N(C(=O)/C(C)=C/C)C3)c1 (stereo partly drawn)	·	–	–	–	–	–	·	·
CC(=O)Nc1ccc(-c2nc3ccccc3c(=O)o2)cc1	–	–	–	–	–	–	·	·
O=C(Nc1ccsc1C(=O)NC1CCCCC1)c1ccccc1	–	–	–	–	–	–	·	·
COc1ccc(S(=O)(=O)N2CCC(C(=O)N3CCOCC3)CC2)cc1Cl	–	–	–	–	–	–	·	·
O=C(NCc1ccccc1)[C@@H]1C[C@H]1[C@@H](NP(=O)(c1ccccc1)c1ccccc1)c1ccccc1	–	–	–	–	–	–	·	·
COCCN(CC1CCCN(C2Cc3ccccc3C2)C1)C(=O)CCSC (stereo not drawn)	–	–	–	–	–	–	·	·
Cc1ccc(CNC(=O)[C@H]2C[C@@H]2[C@H](NP(=O)(c2ccccc2)c2ccccc2)c2ccccc2)o1	–	–	–	–	–	71	–	–
COc1ccc(NC(=O)c2cccnc2)cc1OCC(C)C	–	–	–	–	–	–	·	·
O=c1c2c3nc4ccccc4nc3n(-c3ccc4c(c3)OCCO4)c2ncn1C1CCCC1	·	–	66	–	–	72	–	–
COc1ccc(C(=O)NCc2nnc(SCC(=O)N3CCc4ccccc43)n2CCc2ccccc2)cc1	–	–	–	–	–	–	·	·
CCCCC(=O)Nc1ccc(N2CCCC2)cc1	–	–	–	–	–	77	–	–
Cc1ccc(Sc2ccc(/C=C3/C(=O)NN(c4ccccc4)C3=O)o2)cc1	–	–	–	–	–	65.1	–	–
O=C(Nc1ccc(N2CCCC2)cc1)c1ccc(Br)cc1	–	–	–	–	–	58	–	–
O=C1CN(c2nc(-c3ccccc3)c3ccccc3n2)c2ccccc2N1	–	–	–	–	–	61	–	–
Cc1n[nH]c(C)c1S(=O)(=O)N1CCCC(C(=O)O)C1 (stereo not drawn)	·	–	–	–	–	–	·	·
NC(=O)Cc1ccc(C(=O)CSc2nnc(-c3ccncc3)n2C2CC2)s1	·	–	·	–	–	78	–	–
Cc1ccccc1N(C(=O)CCC(=O)Nc1ccccn1)C(C(=O)NC(C)C)c1ccc(F)cc1 (stereo not drawn)	–	–	·	–	–	–	·	·
O=c1c2c3c(sc2[nH]c(=S)n1Cc1ccco1)CCC3	–	–	–	–	43	83	–	–
O=C1NCC(=O)N2C(c3ccccc3)c3[nH]c4ccccc4c3C[C@@H]12 (stereo partly drawn)	–	–	–	–	–	–	·	·
CC(C)n1cc(/C=N/Nc2ccc(Cl)c(C(=O)O)c2)c2ccccc21	–	·	–	·	114	82	–	–
SMILES	HCV NS3 hel inh	UHRF1 MBD2 ctr	DSG3 Ab inh	MBD2 DNA inh	SUMO1 PPI mod	DNMT1 inh	DNMT1 confirm	Beacon interf	others
CCOc1cccc(C(=O)NC(=S)Nc2ccc(N3CCCC3)cc2)c1	–	–	–	–	–	72	–	–
CC(=O)Nc1cccc(NC(=O)c2ccc(S(=O)(=O)NCc3ccco3)cc2)c1	·	–	–	–	–	–	·	·
CN(C(=O)COC(=O)c1cccc(S(=O)(=O)N2CCCCCC2)c1)c1ccccc1	·	–	–	–	–	–	·	·
CC(=O)Nc1ccc(S(=O)(=O)NCCC(=O)OCC(=O)NC(C)c2ccc(Cl)cc2)cc1 (stereo not drawn)	·	–	–	–	–	–	·	·
Cc1c(N=C2N=C(NC(=O)c3cccs3)c3ccccc32)c(=O)n(-c2ccccc2)n1C	–	–	·	–	–	–	·	·
O=C(Cn1c(=O)oc2ccccc21)Nc1nc(-c2ccc(Br)cc2)cs1	–	–	–	–	–	–	–	–
O=C(O)C(c1ccccc1)N1C(=O)/C(=C\c2ccc(-c3ccc(Br)cc3)o2)SC1=S (stereo not drawn)	–	–	–	–	91	93	93	–	Beacon interf DR=47
CC(=O)Nc1ccc(S(=O)(=O)NCC(CCC(=O)O)C(F)(F)F)cc1 (stereo not drawn)	–	–	–	–	–	59.9	–	–
Cc1ccc(NC(=O)C=NOCC(=O)Nc2cc(C)cc(C)c2)cc1	·	–	–	–	–	–	·	·
COc1ccc(CN(C)C(=O)Cn2ccc(N)nc2=O)cc1OC	·	–	–	–	–	89	–	–
Cc1ccc(NC(=O)c2noc3c2CCC3)cc1C	–	–	–	–	–	95	–	–
Cc1nc2sccn2c(=O)c1CCN1CCC(=C(c2ccc(F)cc2)c2ccc(F)cc2)CC1	–	–	–	–	–	59.2	–	–
CCCCC(=O)Nc1nc(C)c(-c2csc(Nc3cc(Cl)ccc3OC)n2)s1	–	–	–	–	–	–	·	·
O=C(N/N=C/c1ccc2c(c1)OCO2)c1sc2cc(Cl)ccc2c1Cl	–	–	–	–	–	67	–	–
O=C(COC(=O)c1c2c(nc3ccccc13)/C(=C\c1ccco1)CC2)NC1CCCC1	·	–	–	–	42	97	–	–
COc1ccc(NS(=O)(=O)c2cccc(C(=O)N/N=C/c3ccc4c(c3)OCCO4)c2)cc1	–	–	–	–	–	60	–	–
O=C(CC1Oc2ccccc2NC1=O)NC1CC1 (stereo not drawn)	–	–	–	–	–	96.5	–	–
COc1ccccc1CCc1nnc(CCC(=O)NCC(C)Oc2cccnc2)o1 (stereo not drawn)	–	–	–	–	–	–	·	·
CCCc1n[nH]c(=S)n1Cc1ccco1	–	–	–	–	–	–	·	·
Cc1ccc(NC(=O)CCN2C(=O)c3cccc([N+](=O)[O-])c3C2=O)c(Br)c1	–	–	–	–	–	–	·	·
Nc1c(C(=O)C2CC2)sc2nc(-c3ccccc3)cc(C(F)(F)F)c12	–	–	–	–	–	68	51	37
